ChEMBL document CHEMBL1828509, “Synthesis, pharmacological evaluation and docking studies of coumarin derivatives” (2011)

How the values were obtained:
Type in all cases: functional
Escherichia coli [1] = test: Antimicrobial activity against Escherichia coli MTCC 4315 at 25 ug/ml; details: read-out: IZ
Bacillus subtilis [2] = test: Antimicrobial activity against Bacillus subtilis MTCC 1789 at 10 ug/ml; details: read-out: IZ
Bacillus subtilis [3] = test: Antimicrobial activity against Bacillus subtilis MTCC 1789 at 25 ug/ml; details: read-out: IZ
Bacillus subtilis [4] = test: Antimicrobial activity against Bacillus subtilis MTCC 1789 at 50 ug/ml; details: read-out: IZ
Candida albicans [5] = test: Antifungal activity against Candida albicans MTCC 183 at 10 ug/ml; details: read-out: IZ
Candida albicans [6] = test: Antifungal activity against Candida albicans MTCC 183 at 25 ug/ml; details: read-out: IZ
Candida albicans [7] = test: Antifungal activity against Candida albicans MTCC 183 at 50 ug/ml; details: read-out: IZ
Aspergillus niger [8] = test: Antifungal activity against Aspergillus niger MTCC 282 at 25 ug/ml; details: read-out: IZ
Aspergillus niger [9] = test: Antifungal activity against Aspergillus niger MTCC 282 at 50 ug/ml; details: read-out: IZ
Rattus norvegicus [10] = test: Antiinflammatory activity in Wistar albino rat assessed as inhibition of carrageenan-induced paw edema at 20 mg/kg, po administered 30 mins before carrageenan challenge measured after 1 hr by plethysmograph
Method in brief: (§1)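 Male Wistar albino rats (150–200 g), six per group, dosed orally with 20 mg/kg suspension; control got 0.1 ml of 1% gum acacia suspension orally. After 30 min, 0.1 ml of 1% carrageenan in normal saline injected sub-plantar into the right hind paw. Paw volume measured by plethysmograph at 0, 1, 2, 3 and 4 h; percent edema inhibition versus control at matching time.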

Rattus norvegicus [11] = test: Antiinflammatory activity in Wistar albino rat assessed as inhibition of carrageenan-induced paw edema at 20 mg/kg, po administered 30 mins before carrageenan challenge measured after 2 hrs by plethysmograph; method in brief: as §1
Rattus norvegicus [12] = test: Antiinflammatory activity in Wistar albino rat assessed as inhibition of carrageenan-induced paw edema at 20 mg/kg, po administered 30 mins before carrageenan challenge measured after 3 hrs by plethysmograph; method in brief: as §1
Rattus norvegicus [13] = test: Antiinflammatory activity in Wistar albino rat assessed as inhibition of carrageenan-induced paw edema at 20 mg/kg, po administered 30 mins before carrageenan challenge measured after 4 hrs by plethysmograph; method in brief: as §1
Mus musculus = test: Analgesic activity in mouse assessed as inhibition of acetic acid-induced writhing administered 30 mins before acetic acid challenge measured after 30 mins relative to control; parameters: concentration or dose not given beside the values
Method in brief: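 Groups of six mice (20–30 g, both sexes, pregnant females excluded) dosed with test compound; 30 min later 0.25 ml/mouse of 0.5% acetic acid given i.p. Writhes counted over the next 30 min. Mean writhes per group ± SE; percent decrease versus untreated control mice.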

Escherichia coli [14] = test: Antimicrobial activity against Escherichia coli MTCC 4315 at 10 ug/ml; details: read-out: IZ
Escherichia coli [15] = test: Antimicrobial activity against Escherichia coli MTCC 4315 at 50 ug/ml; details: read-out: IZ
Aspergillus niger [16] = test: Antifungal activity against Aspergillus niger MTCC 282 at 10 ug/ml; details: read-out: IZ

Row | Structure (SMILES) | zone of inhibition at 25 µg/mL (Escherichia coli [1]) [mm] | zone of inhibition at 10 µg/mL (Bacillus subtilis [2]) [mm] | zone of inhibition at 25 µg/mL (Bacillus subtilis [3]) [mm] | zone of inhibition at 50 µg/mL (Bacillus subtilis [4]) [mm] | zone of inhibition at 10 µg/mL (Candida albicans [5]) [mm] | zone of inhibition at 25 µg/mL (Candida albicans [6]) [mm] | zone of inhibition at 50 µg/mL (Candida albicans [7]) [mm] | zone of inhibition at 25 µg/mL (Aspergillus niger [8]) [mm] | zone of inhibition at 50 µg/mL (Aspergillus niger [9]) [mm] | inhibition in vivo at 20 mg/kg (Rattus norvegicus [10]) [%] | inhibition in vivo at 20 mg/kg (Rattus norvegicus [11]) [%] | inhibition in vivo at 20 mg/kg (Rattus norvegicus [12]) [%] | inhibition in vivo at 20 mg/kg (Rattus norvegicus [13]) [%] | Activity (Mus musculus) [%] | zone of inhibition at 10 µg/mL (Escherichia coli [14]) [mm] | zone of inhibition at 50 µg/mL (Escherichia coli [15]) [mm] | zone of inhibition at 10 µg/mL (Aspergillus niger [16]) [mm]
1 | COc1ccc(NCC(=O)Oc2ccc3c(C)cc(=O)oc3c2)cc1 | 11.2 | 11.2 | 13.3 | 14.4 | 10.2 | 12.4 | 13.2 | 13.2 | 14.1 | 30.3 | 33.3 | 37.2 | 28.8 | 17 | 10.5 | – | –
2 | Cc1cc(=O)oc2cc(OC(=O)CNc3ccc(Cl)cc3)ccc12 | 10.8 | – | – | 12.3 | 10.6 | 12.2 | 13.4 | 10.2 | 12.1 | 10.7 | 23 | 15.9 | 16.1 | 11 | – | 12.6 | –
3 | NCC[C@H](O)C(=O)N[C@@H]1C[C@H](N)[C@@H](O[C@H]2O[C@H](CN)[C@@H](O)[C@H](O)[C@H]2O)[C@H](O)[C@H]1O[C@H]1O[C@H](CO)[C@@H](O)[C@H](N)[C@H]1O [AMIKACIN] | 16.2 | – | – | – | – | – | – | – | – | – | – | – | – | – | 14 | 20 | –
4 | Cc1cc(=O)oc2cc(OC(=O)CNc3ccccc3)ccc12 | – | 10.4 | 11.8 | 12.6 | – | – | – | 10.2 | – | 10.7 | 29.4 | 30.8 | 13.7 | 24 | – | 10.4 | –
5 | Cc1cc(=O)oc2cc(OC(=O)CNN3C=NNC3)ccc12 | 14.1 | 12.5 | 14.3 | 18.1 | 12.4 | 13.4 | 15.4 | 13.6 | – | 42.8 | 42.3 | 27.6 | 22.2 | 37 | – | 16.2 | 11.2
6 | Cc1cc(=O)oc2cc(OC(=O)CNc3nccs3)ccc12 | 10.2 | 10.4 | 14.4 | 16.9 | 10.1 | – | 12.4 | 15.4 | 16.5 | 39.2 | 37.1 | 47.8 | 32.3 | 45 | – | 18.4 | 13.4
7 | COc1ccccc1NCC(=O)Oc1ccc2c(C)cc(=O)oc2c1 | – | 10.2 | 11.4 | – | – | – | 12.4 | – | 12.4 | 10.7 | 15.3 | 26.6 | 19.4 | 28 | – | 10.2 | 10.4
8 | Cc1cc(=O)oc2cc(OC(=O)CNc3ccccc3[N+](=O)[O-])ccc12 | 10.1 | 11.2 | 12.4 | 13.7 | – | 10.4 | – | – | – | 21.4 | 16.6 | 15.9 | 15.2 | 28 | – | – | 10.1
9 | Cc1cccc(NCC(=O)Oc2ccc3c(C)cc(=O)oc3c2)c1 | 14 | 10.5 | 12.4 | 13.6 | 11.4 | 13.4 | 14.4 | 12.2 | 13.4 | 12.5 | 15.3 | 15.9 | 23.7 | 13 | 11 | 16.9 | –
10 | Cc1ccccc1NCC(=O)Oc1ccc2c(C)cc(=O)oc2c1 | 10.5 | – | – | 11.6 | – | – | 12.2 | 12.4 | 13.1 | 12.5 | 15.3 | 17 | 19.4 | 23 | – | – | 10.6
11 | Cc1ccc(NCC(=O)Oc2ccc3c(C)cc(=O)oc3c2)cc1 | 13 | – | – | 12.3 | – | – | 12.4 | 10.5 | 11.4 | 14.2 | 20.5 | 20.2 | 6.7 | 28 | 11.2 | 14 | –
12 | COC1=CC(=O)C[C@@H](C)[C@]12Oc1c(Cl)c(OC)cc(OC)c1C2=O [GRISEOFULVIN] | – | – | – | – | 12.6 | 14.2 | 18.2 | – | – | – | – | – | – | – | – | – | –
13 | CN[C@H](CC(C)C)C(=O)N[C@H]1C(=O)N[C@@H](CC(N)=O)C(=O)N[C@H]2C(=O)N[C@H]3C(=O)N[C@H](C(=O)N[C@H](C(=O)O)c4cc(O)cc(O)c4-c4cc3ccc4O)[C@H](O)c3ccc(c(Cl)c3)Oc3cc2cc(c3O[C@@H]2O[C@H](CO)[C@@H](O)[C@H](O)[C@H]2O[C@H]2C[C@](C)(N)[C@H](O)[C@H](C)O2)Oc2ccc(cc2Cl)[C@H]1O [VANCOMYCIN] | – | 14.2 | 18.2 | 20.1 | – | – | – | – | – | – | – | – | – | – | – | – | –
14 | COc1ccc2c(c1)c(CC(=O)O)c(C)n2C(=O)c1ccc(Cl)cc1 [INDOMETHACIN] | – | – | – | – | – | – | – | – | – | 53.5 | 67.9 | 68.8 | 57.6 | 56 | – | – | –
15 | Cc1cc(=O)oc2cc(OC(=O)CNc3cccc([N+](=O)[O-])c3)ccc12 | 11.3 | – | 11.2 | 13.4 | 10.5 | – | – | 10.5 | 11.4 | 28.5 | 30.7 | 34 | 32.2 | 13 | 10.3 | 11.1 | –
16 | Cc1cc(=O)oc2cc(OC(=O)CNc3nc4ccccc4s3)ccc12 | – | 10.4 | – | 18.1 | 13.4 | 12.2 | – | – | 12.4 | 30.3 | 35.9 | 40.4 | 40.6 | 35 | – | 14.5 | –
17 | Cc1cc(=O)oc2cc(OC(=O)CNc3ccccc3Cl)ccc12 | 10.8 | – | – | – | – | – | 10.4 | 10.2 | 12.4 | 21.4 | 11.5 | 12.8 | 23.7 | 21 | – | 12.6 | –
18 | Cc1cc(=O)oc2cc(OC(=O)CNc3ccc([N+](=O)[O-])cc3)ccc12 | 14.2 | 10.2 | 12.1 | 13.4 | – | 10.2 | 11.4 | – | 10.2 | 12.5 | 17.9 | 20.2 | 23.7 | 28 | 12.2 | 16.9 | –
